Measured values gathered from unrelated publications.
Each line is one published result; the experiments were not run side by side.
Read-out: cell growth or viability

With `CCOc1cc2ncc(C#N)c(Nc3ccc(OCc4ccccn4)c(Cl)c3)c2cc1NC(=O)/C=C/CN(C)C` the IC50 was 18.5 nM (NCI-N87; ATP luminescence).
`O=P1(c2ccccc2)CCCCC1` gave an IC50 of greater than 100000 nM (SW480; MTT; 72 h).
For `NNc1nc2ccc(Br)cc2c(=O)n1-c1ccc(Cl)cc1`, the IC50 was 10900 nM (SW480; MTT; 48 h).
With `Cc1c(C)c2c(c(C)c1O)CCC(C)(COc1ccc(CC3SC(=O)NC3=O)cc1)O2` (stereo not shown) the IC50 was 16300 nM (THLE-2; MTT).
For `Cc1cc2c(C(N)=O)cccc2n1-c1nc2c(c(NCc3ccccc3)n1)CCCN2`, the IC50 was 700 nM (MM1.S; 72 h).
With `Cc1ccc(NNc2nc3ccc(Br)cc3c(=O)n2-c2ccccc2)cc1` the IC50 was 85400 nM (SW480; MTT; 48 h).
With `O=C(NO)c1ccc(Cn2cnc3c(Nc4ccc(F)c(Cl)c4)ncnc32)cc1` the IC50 was 2690 nM (MM1.S; MTT; 72 h).
The IC50 of `CS(=O)(=O)CCNCc1ccc(-c2ccc3ncnc(Nc4ccc(OCc5cccc(F)c5)c(Cl)c4)c3c2)o1` is reported as 57.2 nM (NCI-N87; ATP luminescence).
With `COc1cccc2c1C(=O)c1c(O)c3c(c(O)c1C2=O)C[C@@](O)(C(=O)CO)C[C@@H]3O[C@H]1C[C@H](N)[C@H](O)[C@H](C)O1` the IC50 was 750 nM (SW480; MTT; 72 h).
With `COc1cccc2c1C(=O)c1c(O)c3c(c(O)c1C2=O)C[C@@](O)(C(=O)CO)C[C@@H]3O[C@H]1C[C@H](N)[C@H](O)[C@H](C)O1` the IC50 was 90 nM (SW480; MTT; 48 h).
For `O=C(NO)c1ccc(Cn2cnc3c(Nc4ccc(Br)cc4F)ncnc32)cc1`, the IC50 was 1870 nM (MM1.S; MTT; 72 h).
With `NNc1nc2ccc(Br)cc2c(=O)n1-c1ccccc1` the IC50 was 136000 nM (SW480; MTT; 48 h).
For `Nc1ccccc1NC(=O)c1ccc(Cn2cnc3c(Nc4ccc(Cl)cc4)ncnc32)cc1`, the IC50 was 1130 nM (MM1.S; MTT; 72 h).
With `C=C1CC[C@@H]2[C@](C)(CO)[C@H](O)CC[C@@]2(C)[C@@H]1C/C=C1/C(=O)OC[C@H]1O` the IC50 was 4480 nM (SW480; MTT; 48 h).
With `NNc1nc2ccc(Br)cc2c(=O)n1-c1ccc(F)cc1` the IC50 was 14600 nM (SW480; MTT; 48 h).
`O=C(NO)c1ccc(Cn2cnc3c(Nc4ccc(Cl)cc4)ncnc32)cc1` has an IC50 of 2640 nM (MM1.S; MTT; 72 h).
With `CN(C)C(=O)Nc1nc2ccc(Br)cc2c(=O)n1-c1ccccc1` the IC50 was greater than 200000 nM (SW480; MTT; 48 h).
`COc1cccc2c1C(=O)c1c(O)c3c(c(O)c1C2=O)C[C@@](O)(C(=O)CO)C[C@@H]3O[C@H]1C[C@H](N)[C@H](O)[C@H](C)O1` gave an IC50 of 166 nM (HGC-27; 96 h).
`Cc1ccc(NNc2nc3c(Cl)cc(Cl)cc3c(=O)n2-c2ccccc2)cc1` has an IC50 of 132000 nM (SW480; MTT; 48 h).
For `Cc1nc(Nc2ncc(C(=O)Nc3c(C)cccc3Cl)s2)cc(N2CC[C@H](O)C2)n1`, the IC50 was greater than 10000 nM (Toledo; ATP luminescence; 72 h).
The IC50 of `CCCN1CC(Oc2ccc([C@@H]3c4[nH]c5ccccc5c4C[C@@H](C)N3CC(C)(C)F)cc2)C1` is reported as 126 nM (CAMA-1).
`O=C(NO)Nc1nc2ccc(Br)cc2c(=O)n1-c1ccccc1` has an IC50 of greater than 200000 nM (SW480; MTT; 48 h).
